Biological target in one assay: not listed separately
In words: Inhibition of [3H]alpha-bungarotoxin binding to nicotinic acetylcholine receptor alpha-1-beta-1-delta-gamma of electroplax. Details: species or system pisces.
Chain of Neuronal acetylcholine receptor; alpha3/beta4 (P30926 whole entry): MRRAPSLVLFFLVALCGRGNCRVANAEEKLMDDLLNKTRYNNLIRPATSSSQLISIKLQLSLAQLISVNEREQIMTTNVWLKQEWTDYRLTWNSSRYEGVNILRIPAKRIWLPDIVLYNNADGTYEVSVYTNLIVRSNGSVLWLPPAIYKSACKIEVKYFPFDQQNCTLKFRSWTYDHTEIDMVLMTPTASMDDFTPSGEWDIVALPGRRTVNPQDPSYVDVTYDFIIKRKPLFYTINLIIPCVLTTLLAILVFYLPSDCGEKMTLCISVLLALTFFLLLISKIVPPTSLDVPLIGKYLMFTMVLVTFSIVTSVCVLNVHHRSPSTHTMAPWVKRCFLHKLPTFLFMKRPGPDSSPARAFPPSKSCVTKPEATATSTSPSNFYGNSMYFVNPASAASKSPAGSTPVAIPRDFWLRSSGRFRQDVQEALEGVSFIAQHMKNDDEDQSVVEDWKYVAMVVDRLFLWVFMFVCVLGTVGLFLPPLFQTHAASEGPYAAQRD
Chain of Neuronal acetylcholine receptor; alpha3/beta4 (P32297 whole entry): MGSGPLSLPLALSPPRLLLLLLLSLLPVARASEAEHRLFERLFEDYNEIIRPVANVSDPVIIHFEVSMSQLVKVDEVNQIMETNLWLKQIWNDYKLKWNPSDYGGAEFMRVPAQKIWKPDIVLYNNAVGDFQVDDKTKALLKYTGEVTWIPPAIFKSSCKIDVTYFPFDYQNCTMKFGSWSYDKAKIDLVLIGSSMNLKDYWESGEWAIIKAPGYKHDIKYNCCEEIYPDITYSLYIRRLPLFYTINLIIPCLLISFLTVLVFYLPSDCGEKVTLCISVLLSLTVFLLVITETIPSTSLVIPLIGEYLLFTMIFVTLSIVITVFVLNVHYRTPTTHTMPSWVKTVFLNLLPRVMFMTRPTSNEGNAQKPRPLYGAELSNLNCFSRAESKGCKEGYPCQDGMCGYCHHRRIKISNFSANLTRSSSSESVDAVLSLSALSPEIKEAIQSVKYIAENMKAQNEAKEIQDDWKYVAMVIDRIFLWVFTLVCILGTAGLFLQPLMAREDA
Chain of Neuronal acetylcholine receptor; alpha4/beta2 (Homo sapiens, UniProt P17787+P43681) (P17787 whole entry): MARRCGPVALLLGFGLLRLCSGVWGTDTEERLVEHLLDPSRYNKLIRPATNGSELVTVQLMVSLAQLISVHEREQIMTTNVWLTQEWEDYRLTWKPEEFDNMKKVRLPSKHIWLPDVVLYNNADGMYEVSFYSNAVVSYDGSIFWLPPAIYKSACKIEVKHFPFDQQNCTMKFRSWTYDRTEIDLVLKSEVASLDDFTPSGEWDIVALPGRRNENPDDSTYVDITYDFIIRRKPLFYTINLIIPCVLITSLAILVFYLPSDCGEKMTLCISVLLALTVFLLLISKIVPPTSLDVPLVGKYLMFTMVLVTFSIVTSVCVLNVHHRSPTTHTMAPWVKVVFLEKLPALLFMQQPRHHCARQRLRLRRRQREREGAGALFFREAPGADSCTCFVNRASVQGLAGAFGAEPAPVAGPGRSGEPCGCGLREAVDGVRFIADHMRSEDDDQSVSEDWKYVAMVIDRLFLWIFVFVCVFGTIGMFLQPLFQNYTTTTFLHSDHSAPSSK
Chain of Neuronal acetylcholine receptor; alpha4/beta2 (Homo sapiens, UniProt P17787+P43681) (P43681 whole entry): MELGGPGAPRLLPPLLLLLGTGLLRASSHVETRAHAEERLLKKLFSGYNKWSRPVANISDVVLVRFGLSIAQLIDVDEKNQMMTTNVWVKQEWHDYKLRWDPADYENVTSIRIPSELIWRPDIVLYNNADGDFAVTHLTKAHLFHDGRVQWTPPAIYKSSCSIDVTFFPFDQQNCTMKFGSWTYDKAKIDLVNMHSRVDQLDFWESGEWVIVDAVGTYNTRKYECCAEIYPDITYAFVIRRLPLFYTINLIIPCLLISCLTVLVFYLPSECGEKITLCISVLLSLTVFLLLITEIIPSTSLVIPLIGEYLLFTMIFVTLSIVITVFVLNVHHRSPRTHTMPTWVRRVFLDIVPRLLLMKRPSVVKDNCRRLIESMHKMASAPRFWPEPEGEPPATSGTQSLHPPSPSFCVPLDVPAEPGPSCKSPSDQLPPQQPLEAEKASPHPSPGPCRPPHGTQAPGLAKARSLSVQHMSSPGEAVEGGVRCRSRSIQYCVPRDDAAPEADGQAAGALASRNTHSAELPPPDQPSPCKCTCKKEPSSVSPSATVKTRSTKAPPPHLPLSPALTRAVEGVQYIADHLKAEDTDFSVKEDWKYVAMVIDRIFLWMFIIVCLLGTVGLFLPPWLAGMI
For the compound `Fc1ccc2c(c1F)CC1CNCC2C1` (stereo unspecified), the affinity, expressed as Ki, was 3000 nM.
Same read-out and setting: for `c1cc2c(c3c1CC1CNCC3C1)OCO2` (stereo unspecified) the value was 4500 nM; for `O=c1cccc2n1C[C@@H]1CNC[C@H]2C1` [CYTISINICLINE], 250 nM.

The next assay concerns the target Neuronal acetylcholine receptor; alpha4/beta2 (Homo sapiens, UniProt P17787+P43681). In words: Binding affinity against nicotinic acetylcholine receptor alpha4-beta2 in human HEK293 cells using [3H]- nicotine as radioligand. Format: cell-based.
For the compound `COc1ccc2c(c1)CC1CNCC2C1` (stereo unspecified), the Ki was found to be 1.4 nM.
Same read-out and setting: for `COc1ccc(-c2ccc3c(c2)CC2CNCC3C2)cc1` (stereo unspecified) the value was 370 nM; for `FC(F)Oc1ccc2c(c1)CC1CNCC2C1` (stereo unspecified), 7 nM.
For the compound `FC(F)(F)c1ccc(-c2ccc3c(c2)CC2CNCC3C2)cc1` (stereo unspecified), the Ki came out at 200 nM.
Regarding `c1ccc(-c2ccc3c(c2)CC2CNCC3C2)cc1` (stereo unspecified), the Ki is > 500 nM.
In turn, `COc1ccc2c(c1O)CC1CNCC2C1` (stereo unspecified) returned a Ki of 13 nM.
`Oc1cccc2c1CC1CNCC2C1` (stereo unspecified) came in with a Ki of 2.9 nM.
`c1cncc(-c2ccc3c(c2)CC2CNCC3C2)c1` (stereo unspecified): the Ki is > 500 nM.
Regarding `O=c1oc2ccc3c(c2o1)CC1CNCC3C1` (stereo unspecified), the Ki was > 500 nM.
Turning to `O=[N+]([O-])c1ccc2c(c1)C1CNCC(C2)C1` (stereo unspecified), the Ki worked out at 6.5 nM.
Compound `O=[N+]([O-])c1ccc2c(c1)CC1CNCC2C1` (stereo unspecified) displayed a Ki of 4.9 nM.
The same measure, in the same setting: for `COC(=O)c1ccc2c(c1)CC1CNCC2C1` (stereo unspecified) the value was 34 nM.
On the same count and under the same terms, for `Fc1ccc2c(c1)CC1CNCC2C1` (stereo unspecified) the value was 2 nM.
The compound `Fc1cccc2c1CC1CNCC2C1` (stereo unspecified) registered a Ki of 6.5 nM.
On the same count and under the same terms, for `CC(C)(O)c1ccc2c(c1)CC1CNCC2C1` (stereo unspecified) the value was 264 nM; for `COc1cccc2c1CC1CNCC2C1` (stereo unspecified), > 500 nM.
Consider `Nc1cccc(-c2ccc3c(c2)CC2CNCC3C2)c1` (stereo unspecified), for which the Ki is > 500 nM.
On the same count and under the same terms, for `CC(C)c1ccc2c(c1)CC1CNCC2C1` (stereo unspecified) the value was 72 nM.
The same measure, in the same setting: to `CCOc1ccc2c(c1)CC1CNCC2C1` (stereo unspecified) belongs 13 nM; to `O=[N+]([O-])c1cccc2c1C1CNCC(C2)C1` (stereo unspecified), 14 nM; to `Fc1ccc2c(c1F)CC1CNCC2C1` (stereo unspecified), 0.44 nM.
Take `NC(=O)COc1ccc2c(c1)CC1CNCC2C1` (stereo unspecified): the Ki is > 500 nM.
On to `c1ccc2c(c1)CC1CNCC2C1` (stereo unspecified), for which the Ki was 34 nM.
Compound `c1cc2c(c3c1CC1CNCC3C1)OCO2` (stereo unspecified) had a Ki of 5.7 nM.
On to `Oc1ccc2c(c1)CC1CNCC2C1` (stereo unspecified), for which the Ki worked out at 90 nM.
For the compound `O=c1cccc2n1C[C@@H]1CNC[C@H]2C1` [CYTISINICLINE], the Ki is 0.23 nM.

For a further assay, the target named is Neuronal acetylcholine receptor; alpha4/beta2 (Rattus norvegicus, UniProt P09483+P12390). In words: Inhibition of [3H]-nicotine binding to nicotinic acetylcholine receptor alpha4-beta2 in rat cortex.
Chain of Neuronal acetylcholine receptor; alpha4/beta2 (Rattus norvegicus, UniProt P09483+P12390) (P09483 whole entry): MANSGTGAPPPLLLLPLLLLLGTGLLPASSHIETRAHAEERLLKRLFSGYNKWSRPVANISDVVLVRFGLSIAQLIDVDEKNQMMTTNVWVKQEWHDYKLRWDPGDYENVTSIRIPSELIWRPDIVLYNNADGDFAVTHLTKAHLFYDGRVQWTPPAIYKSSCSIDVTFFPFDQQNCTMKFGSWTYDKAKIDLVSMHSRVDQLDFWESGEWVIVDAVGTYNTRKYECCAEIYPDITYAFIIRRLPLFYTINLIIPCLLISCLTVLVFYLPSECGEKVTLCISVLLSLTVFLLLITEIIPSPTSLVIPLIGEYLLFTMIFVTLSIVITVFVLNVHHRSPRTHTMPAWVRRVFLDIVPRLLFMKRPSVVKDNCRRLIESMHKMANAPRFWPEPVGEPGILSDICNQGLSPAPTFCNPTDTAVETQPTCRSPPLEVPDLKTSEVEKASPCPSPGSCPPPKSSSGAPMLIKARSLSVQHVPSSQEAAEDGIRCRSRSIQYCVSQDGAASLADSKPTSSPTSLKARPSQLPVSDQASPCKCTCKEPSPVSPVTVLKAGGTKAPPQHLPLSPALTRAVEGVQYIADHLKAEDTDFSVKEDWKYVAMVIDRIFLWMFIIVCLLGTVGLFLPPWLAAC
Chain of Neuronal acetylcholine receptor; alpha4/beta2 (Rattus norvegicus, UniProt P09483+P12390) (P12390 whole entry): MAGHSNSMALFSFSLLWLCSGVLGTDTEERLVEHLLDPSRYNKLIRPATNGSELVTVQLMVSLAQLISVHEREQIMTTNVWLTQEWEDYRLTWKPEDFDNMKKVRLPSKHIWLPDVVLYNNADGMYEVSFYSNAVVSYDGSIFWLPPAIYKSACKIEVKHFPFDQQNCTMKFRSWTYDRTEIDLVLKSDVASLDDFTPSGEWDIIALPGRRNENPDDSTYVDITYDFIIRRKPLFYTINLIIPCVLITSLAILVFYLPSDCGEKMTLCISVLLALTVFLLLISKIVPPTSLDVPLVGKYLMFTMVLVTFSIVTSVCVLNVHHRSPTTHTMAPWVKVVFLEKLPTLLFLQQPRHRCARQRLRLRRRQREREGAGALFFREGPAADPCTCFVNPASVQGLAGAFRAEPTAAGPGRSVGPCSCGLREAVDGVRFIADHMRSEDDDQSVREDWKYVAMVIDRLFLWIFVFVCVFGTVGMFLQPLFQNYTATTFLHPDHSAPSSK
On to `COc1ccc2c(c1)CC1CNCC2C1` (stereo unspecified), for which the Ki turned out to be 3.2 nM.
The same measure, in the same setting: for `COc1ccc2c(c1)C1CNCC(C2)C1` (stereo unspecified) the value was 90 nM.
Regarding `Oc1ccc2c(c1)C1CNCC(C2)C1` (stereo unspecified), the affinity, expressed as Ki, was 75 nM.
`c1ccc2c(c1)CC1CNCC2C1` (stereo unspecified): the Ki is 65 nM.

The target of another assay is Neuronal acetylcholine receptor subunit alpha-7 (Homo sapiens, UniProt P36544). In words: Inhibition of [3H]alpha-bungarotoxin binding to nicotinic acetylcholine receptor alpha7 of IMR32 cells. Format: cell-based, IMR-32.
Chain of Neuronal acetylcholine receptor subunit alpha-7 (P36544 whole entry): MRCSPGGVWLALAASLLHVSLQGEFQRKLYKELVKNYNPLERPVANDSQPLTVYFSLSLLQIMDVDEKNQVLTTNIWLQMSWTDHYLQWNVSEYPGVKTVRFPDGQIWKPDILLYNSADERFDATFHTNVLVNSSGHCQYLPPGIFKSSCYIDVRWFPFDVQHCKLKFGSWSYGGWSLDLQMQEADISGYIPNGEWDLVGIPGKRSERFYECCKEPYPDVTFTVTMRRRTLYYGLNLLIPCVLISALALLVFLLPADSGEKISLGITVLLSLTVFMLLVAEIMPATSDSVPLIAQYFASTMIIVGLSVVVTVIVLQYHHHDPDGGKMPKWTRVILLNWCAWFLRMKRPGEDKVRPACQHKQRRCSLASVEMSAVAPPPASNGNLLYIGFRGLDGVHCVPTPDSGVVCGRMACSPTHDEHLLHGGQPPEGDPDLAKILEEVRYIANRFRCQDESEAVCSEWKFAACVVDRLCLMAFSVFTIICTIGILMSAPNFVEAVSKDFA
In the case of `COc1ccc2c(c1)CC1CNCC2C1` (stereo unspecified), the Ki was 2400 nM.
`FC(F)Oc1ccc2c(c1)CC1CNCC2C1` (stereo unspecified) showed a Ki of 1700 nM.
Compound `Fc1ccc2c(c1)CC1CNCC2C1` (stereo unspecified) gave a Ki of 350 nM.
Consider `Fc1cccc2c1CC1CNCC2C1` (stereo unspecified), for which the Ki was determined as 830 nM.
The same measure, in the same setting: for `Fc1ccc2c(c1F)CC1CNCC2C1` (stereo unspecified) the value was 520 nM.
Compound `c1cc2c(c3c1CC1CNCC3C1)OCO2` (stereo unspecified) came in with a Ki of 5100 nM.
Compound `O=c1cccc2n1C[C@@H]1CNC[C@H]2C1` [CYTISINICLINE] showed a Ki of 4200 nM.

The target of the next assay is Neuronal acetylcholine receptor; alpha3/beta4 (Homo sapiens, UniProt P30926+P32297). In words: Inhibition of [3H]epibatidine binding to nicotinic acetylcholine receptor alpha3-beta4 of IMR32 cells. In kind it is cell-based, IMR-32. Summed up:
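Displacement of [3H]epibatidine binding in IMR32 cells, taken as the α3β4 nAChR site.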
Consider `COc1ccc2c(c1)CC1CNCC2C1` (stereo unspecified), for which the affinity, expressed as Ki, was 810 nM.
The compound `O=[N+]([O-])c1ccc2c(c1)C1CNCC(C2)C1` (stereo unspecified) gave an inhibition constant (Ki) of 980 nM.
Regarding `O=[N+]([O-])c1ccc2c(c1)CC1CNCC2C1` (stereo unspecified), the Ki was 340 nM.
`Fc1ccc2c(c1)CC1CNCC2C1` (stereo unspecified) returned a Ki of 710 nM.
`Fc1ccc2c(c1F)CC1CNCC2C1` (stereo unspecified) came in with a Ki of 810 nM.
Still for that read-out and setting: for `c1cc2c(c3c1CC1CNCC3C1)OCO2` (stereo unspecified) the value was 1900 nM.

The term Ki denotes the dissociation constant of the complex between target and ligand, obtained from inhibition or displacement. Lower therefore signals a stronger hold on the target.

For the origin of these results see ChEMBL document CHEMBL1139609, “In pursuit of alpha4beta2 nicotinic receptor partial agonists for smoking cessation: carbon analogs of (-)-cytisine” (Bioorg Med Chem Lett, 2005).
